{
  "source": "ChEMBL document CHEMBL1165943",
  "about": "“Design and synthesis of new anticancer pyrimidines with multiple-kinase inhibitory effect” (Bioorg Med Chem, 2010)",
  "key": {"SK-MEL-28 [1]": {"tested_on": "SK-MEL-28", "assay": "Cytotoxicity against human SK-MEL-28 cells assessed as cell growth at 10 uM after 48 hrs by sulforhodamine B assay", "format": "functional", "conditions": "SK-MEL-28, 48 h, read-out: Activity"}, "NCI-H226 [2]": {"tested_on": "NCI-H226", "assay": "Cytotoxicity against human NCI-H226 cells assessed as cell growth at 100 nM after 48 hrs by sulforhodamine B assay", "format": "functional", "conditions": "NCI-H226, 48 h, read-out: Activity"}, "SK-MEL-28 [3]": {"tested_on": "SK-MEL-28", "assay": "Growth inhibition of human SK-MEL-28 cells after 48 hrs by sulforhodamine B assay", "format": "functional", "conditions": "SK-MEL-28, 48 h", "method_in_brief": "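Adherent SK-MEL-28 cells, plated in RPMI 1640 with 5% FBS and 2 mM L-glutamine, get five 10-fold or ½log drug dilutions for 48 h at 37 °C. Cells are fixed with cold TCA (final 10%) for 60 min at 4 °C, stained with 0.4% SRB, solubilized in 10 mM Tris and read at 515 nm. IC50 is solved from [(Ti−Tz)/(C−Tz)]×100 = 50.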"}, "HCC 2998 [4]": {"tested_on": "HCC 2998", "assay": "Cytotoxicity against human HCC2998 cells assessed as cell growth at 1 uM after 48 hrs by sulforhodamine B assay", "format": "functional", "conditions": "HCC 2998, 48 h, read-out: Activity"}, "NCI-H226 [5]": {"tested_on": "NCI-H226", "assay": "Cytotoxicity against human NCI-H226 cells assessed as cell growth at 1 uM after 48 hrs by sulforhodamine B assay", "format": "functional", "conditions": "NCI-H226, 48 h, read-out: Activity"}, "SK-MEL-28 [6]": {"tested_on": "SK-MEL-28", "assay": "Cytotoxicity against human SK-MEL-28 cells assessed as cell growth at 1 uM after 48 hrs by sulforhodamine B assay", "format": "functional", "conditions": "SK-MEL-28, 48 h, read-out: Activity"}, "MCF7 [7]": {"tested_on": "MCF7", "assay": "Cytotoxicity against human MCF7 cells assessed as cell growth at 100 nM after 48 hrs by sulforhodamine B assay", "format": "functional", "conditions": "MCF7, 48 h, read-out: Activity"}, "CCRF-CEM": {"tested_on": "CCRF-CEM", "assay": "Growth inhibition of human CCRF-CEM cells after 48 hrs by sulforhodamine B assay", "format": "functional", "method_in_brief": "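Five-dose SRB assay. Cells in RPMI 1640 with 5% FBS and 2 mM L-glutamine were seeded at 5,000–40,000 cells/well, with a TCA-fixed time-zero plate (Tz) taken at 24 h. Compound stocks were in DMSO, serially diluted 10-fold or ½-log to five concentrations, and incubated 48 h at 37 °C. Plates were stained with SRB and read at 515 nm. IC₅₀ was taken where [(Ti−Tz)/(C−Tz)]×100 = 50.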"}, "PC-3": {"tested_on": "PC-3", "assay": "Cytotoxicity against human PC3 cells assessed as cell growth at 100 nM after 48 hrs by sulforhodamine B assay", "format": "functional", "conditions": "PC-3, 48 h, read-out: Activity"}, "RXF 393": {"tested_on": "RXF 393", "assay": "Cytotoxicity against human RXF393 cells assessed as cell growth at 0.001 uM after 48 hrs by sulforhodamine B assay", "format": "functional", "conditions": "RXF 393, 48 h, read-out: Activity"}, "SN12C": {"tested_on": "SN12C", "assay": "Cytotoxicity against human SN12C cells assessed as cell growth at 10 uM after 48 hrs by sulforhodamine B assay", "format": "functional", "conditions": "read-out: Activity"}, "SR [8]": {"tested_on": "SR", "assay": "Cytotoxicity against human SR cells assessed as cell growth at 0.01 uM after 48 hrs by sulforhodamine B assay", "format": "functional", "conditions": "read-out: Activity"}, "NCI-H226 [9]": {"tested_on": "NCI-H226", "assay": "Growth inhibition of human NCI-H226 cells after 48 hrs by sulforhodamine B assay", "format": "functional", "conditions": "NCI-H226, 48 h", "method_in_brief": "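Cells grown in RPMI 1640 with 5% FBS and 2 mM L-glutamine, seeded at 5,000–40,000 cells/well according to doubling time. After 24 h, time-zero plates are TCA-fixed. Five concentrations (10-fold or ½log dilutions, DMSO stocks) are applied for 48 h at 37 °C, 5% CO₂. Cells are TCA-fixed, SRB-stained and read at 515 nm. IC₅₀ is taken from [(Ti−Tz)/(C−Tz)]×100 = 50.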"}, "SK-MEL-28 [10]": {"tested_on": "SK-MEL-28", "assay": "Cytotoxicity against human SK-MEL-28 cells assessed as cell growth at 100 nM after 48 hrs by sulforhodamine B assay", "format": "functional", "conditions": "SK-MEL-28, 48 h, read-out: Activity"}, "SR [11]": {"tested_on": "SR", "assay": "Cytotoxicity against human SR cells assessed as cell growth at 0.001 uM after 48 hrs by sulforhodamine B assay", "format": "functional", "conditions": "read-out: Activity"}, "MCF7 [12]": {"tested_on": "MCF7", "assay": "Cytotoxicity against human MCF7 cells assessed as cell growth at 0.001 uM after 48 hrs by sulforhodamine B assay", "format": "functional", "conditions": "MCF7, 48 h, read-out: Activity"}, "SR [13]": {"tested_on": "SR", "assay": "Cytotoxicity against human SR cells assessed as cell growth at 10 uM after 48 hrs by sulforhodamine B assay", "format": "functional", "conditions": "read-out: Activity"}, "HCC 2998 [14]": {"tested_on": "HCC 2998", "assay": "Cytotoxicity against human HCC2998 cells assessed as cell growth at 0.001 uM after 48 hrs by sulforhodamine B assay", "format": "functional", "conditions": "HCC 2998, 48 h, read-out: Activity"}, "SR [15]": {"tested_on": "SR", "assay": "Cytotoxicity against human SR cells assessed as cell growth at 100 nM after 48 hrs by sulforhodamine B assay", "format": "functional", "conditions": "read-out: Activity"}, "SK-MEL-28 [16]": {"tested_on": "SK-MEL-28", "assay": "Cytotoxicity against human SK-MEL-28 cells assessed as cell growth at 0.01 uM after 48 hrs by sulforhodamine B assay", "format": "functional", "conditions": "SK-MEL-28, 48 h, read-out: Activity"}, "[17]": {"biological_target": "Tyrosine-protein kinase ABL1 (Homo sapiens) (UniProt P00519)", "sequence (P00519 whole entry)": "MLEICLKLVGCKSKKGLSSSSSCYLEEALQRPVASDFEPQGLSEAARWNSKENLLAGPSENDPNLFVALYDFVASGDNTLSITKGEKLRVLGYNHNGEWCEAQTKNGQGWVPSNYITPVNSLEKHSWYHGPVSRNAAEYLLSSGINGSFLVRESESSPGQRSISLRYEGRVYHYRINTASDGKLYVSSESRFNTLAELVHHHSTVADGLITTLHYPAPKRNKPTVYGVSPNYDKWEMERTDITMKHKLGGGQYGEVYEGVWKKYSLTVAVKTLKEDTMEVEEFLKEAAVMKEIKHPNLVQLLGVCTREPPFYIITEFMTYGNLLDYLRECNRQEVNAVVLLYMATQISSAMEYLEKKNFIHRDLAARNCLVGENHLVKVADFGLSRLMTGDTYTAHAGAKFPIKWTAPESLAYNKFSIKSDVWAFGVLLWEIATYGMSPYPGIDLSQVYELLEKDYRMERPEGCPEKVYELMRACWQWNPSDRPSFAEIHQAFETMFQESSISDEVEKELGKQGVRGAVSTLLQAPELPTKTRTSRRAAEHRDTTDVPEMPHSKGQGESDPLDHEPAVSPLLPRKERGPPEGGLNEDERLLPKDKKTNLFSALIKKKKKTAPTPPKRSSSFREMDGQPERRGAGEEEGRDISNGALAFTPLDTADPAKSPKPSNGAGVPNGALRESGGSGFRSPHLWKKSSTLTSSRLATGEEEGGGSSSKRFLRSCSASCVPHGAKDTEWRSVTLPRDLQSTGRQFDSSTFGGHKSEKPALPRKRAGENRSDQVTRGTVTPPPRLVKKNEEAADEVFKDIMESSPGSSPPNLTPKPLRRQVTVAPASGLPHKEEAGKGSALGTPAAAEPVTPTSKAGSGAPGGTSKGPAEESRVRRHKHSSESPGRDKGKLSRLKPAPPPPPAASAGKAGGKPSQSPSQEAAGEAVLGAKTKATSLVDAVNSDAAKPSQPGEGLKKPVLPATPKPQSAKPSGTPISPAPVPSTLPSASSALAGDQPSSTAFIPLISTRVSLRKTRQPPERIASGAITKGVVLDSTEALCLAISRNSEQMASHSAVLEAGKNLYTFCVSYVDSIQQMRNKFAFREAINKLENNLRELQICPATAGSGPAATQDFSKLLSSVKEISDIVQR", "assay": "Inhibition of ABL1 at 10 uM by HotSpot assay"}, "[18]": {"biological_target": "Macrophage-stimulating protein receptor (Homo sapiens) (UniProt Q04912)", "sequence (Q04912 25-304 limits assumed)": "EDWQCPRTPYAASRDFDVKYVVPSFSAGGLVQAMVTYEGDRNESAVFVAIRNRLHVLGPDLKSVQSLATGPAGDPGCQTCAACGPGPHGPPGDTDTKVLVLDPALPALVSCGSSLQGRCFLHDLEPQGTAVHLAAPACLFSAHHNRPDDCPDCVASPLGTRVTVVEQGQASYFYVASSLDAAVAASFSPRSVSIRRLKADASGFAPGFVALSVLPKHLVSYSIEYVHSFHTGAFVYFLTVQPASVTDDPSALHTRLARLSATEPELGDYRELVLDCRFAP", "sequence (Q04912 310-1400 limits assumed)": "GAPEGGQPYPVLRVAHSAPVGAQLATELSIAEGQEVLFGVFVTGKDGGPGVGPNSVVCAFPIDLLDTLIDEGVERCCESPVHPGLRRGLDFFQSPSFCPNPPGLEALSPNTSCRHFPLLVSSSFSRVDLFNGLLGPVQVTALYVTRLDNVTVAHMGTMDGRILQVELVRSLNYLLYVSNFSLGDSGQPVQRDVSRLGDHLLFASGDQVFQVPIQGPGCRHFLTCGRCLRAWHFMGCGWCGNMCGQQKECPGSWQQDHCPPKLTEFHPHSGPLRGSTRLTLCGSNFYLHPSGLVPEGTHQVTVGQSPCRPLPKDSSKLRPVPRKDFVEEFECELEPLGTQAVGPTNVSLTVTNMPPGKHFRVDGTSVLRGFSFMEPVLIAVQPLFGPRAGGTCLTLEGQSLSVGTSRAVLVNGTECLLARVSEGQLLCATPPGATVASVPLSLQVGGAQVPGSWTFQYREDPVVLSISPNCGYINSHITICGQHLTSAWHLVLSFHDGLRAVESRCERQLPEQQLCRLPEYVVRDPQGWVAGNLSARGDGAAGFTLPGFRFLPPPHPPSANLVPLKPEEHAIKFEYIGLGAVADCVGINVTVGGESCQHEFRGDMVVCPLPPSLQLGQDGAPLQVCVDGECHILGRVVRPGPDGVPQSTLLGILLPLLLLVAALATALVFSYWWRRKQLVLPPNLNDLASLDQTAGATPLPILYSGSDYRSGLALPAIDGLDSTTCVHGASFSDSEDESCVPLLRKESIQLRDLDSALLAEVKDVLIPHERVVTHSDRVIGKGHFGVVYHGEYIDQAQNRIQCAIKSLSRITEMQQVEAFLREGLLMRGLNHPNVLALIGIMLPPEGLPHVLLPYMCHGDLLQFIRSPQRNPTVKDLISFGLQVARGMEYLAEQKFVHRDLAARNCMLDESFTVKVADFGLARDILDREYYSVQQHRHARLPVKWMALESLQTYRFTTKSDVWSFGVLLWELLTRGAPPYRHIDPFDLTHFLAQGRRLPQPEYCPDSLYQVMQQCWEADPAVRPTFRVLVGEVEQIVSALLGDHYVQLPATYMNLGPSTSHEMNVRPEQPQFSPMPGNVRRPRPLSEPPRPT", "assay": "Inhibition of RON at 10 uM by HotSpot assay"}, "[19]": {"biological_target": "Rho-associated protein kinase 1 (Homo sapiens) (UniProt Q13464)", "assay": "Inhibition of ROCK1 at 10 uM by HotSpot assay"}, "[20]": {"biological_target": "Serine/threonine-protein kinase PLK1 (Homo sapiens) (UniProt P53350)", "sequence (P53350 whole entry)": "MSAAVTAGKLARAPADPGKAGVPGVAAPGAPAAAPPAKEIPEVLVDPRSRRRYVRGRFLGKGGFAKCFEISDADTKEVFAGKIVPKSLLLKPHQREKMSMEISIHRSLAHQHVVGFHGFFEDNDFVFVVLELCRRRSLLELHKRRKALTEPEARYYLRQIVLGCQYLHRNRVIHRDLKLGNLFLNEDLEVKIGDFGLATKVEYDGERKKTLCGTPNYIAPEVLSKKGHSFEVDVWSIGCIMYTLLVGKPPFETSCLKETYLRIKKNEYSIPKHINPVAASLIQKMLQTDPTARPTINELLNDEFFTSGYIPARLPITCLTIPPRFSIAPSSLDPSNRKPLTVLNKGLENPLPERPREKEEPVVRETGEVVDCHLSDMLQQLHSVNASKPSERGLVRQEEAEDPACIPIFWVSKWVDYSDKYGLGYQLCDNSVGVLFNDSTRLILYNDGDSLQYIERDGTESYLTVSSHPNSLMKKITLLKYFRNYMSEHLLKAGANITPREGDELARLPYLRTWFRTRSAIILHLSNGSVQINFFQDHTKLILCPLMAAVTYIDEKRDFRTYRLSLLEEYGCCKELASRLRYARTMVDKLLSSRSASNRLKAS", "assay": "Inhibition of PLK1 at 10 uM by HotSpot assay"}, "[21]": {"biological_target": "Calcium/calmodulin-dependent protein kinase type II subunit beta (Homo sapiens) (UniProt Q13554)", "sequence (Q13554 whole entry)": "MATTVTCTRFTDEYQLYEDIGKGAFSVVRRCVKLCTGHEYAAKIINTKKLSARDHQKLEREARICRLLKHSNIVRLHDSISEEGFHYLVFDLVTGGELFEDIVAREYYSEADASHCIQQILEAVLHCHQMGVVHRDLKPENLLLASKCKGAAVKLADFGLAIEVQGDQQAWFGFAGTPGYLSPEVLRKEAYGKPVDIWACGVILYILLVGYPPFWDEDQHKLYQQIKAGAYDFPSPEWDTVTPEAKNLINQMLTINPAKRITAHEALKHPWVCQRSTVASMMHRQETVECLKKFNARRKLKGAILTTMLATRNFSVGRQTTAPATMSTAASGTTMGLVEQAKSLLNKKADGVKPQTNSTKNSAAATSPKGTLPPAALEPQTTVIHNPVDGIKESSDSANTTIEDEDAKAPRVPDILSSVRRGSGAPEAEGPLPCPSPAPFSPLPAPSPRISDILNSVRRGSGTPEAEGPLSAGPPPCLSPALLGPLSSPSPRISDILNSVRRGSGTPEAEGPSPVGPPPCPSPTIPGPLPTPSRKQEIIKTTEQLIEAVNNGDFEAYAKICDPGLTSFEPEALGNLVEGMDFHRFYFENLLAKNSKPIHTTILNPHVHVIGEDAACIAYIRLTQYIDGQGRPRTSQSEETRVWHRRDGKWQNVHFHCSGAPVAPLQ", "assay": "Inhibition of CAMK2B at 10 uM by HotSpot assay"}, "[22]": {"biological_target": "Protein kinase C alpha type (Homo sapiens) (UniProt P17252)", "assay": "Inhibition of PKCalpha at 10 uM by HotSpot assay"}, "[23]": {"biological_target": "Tyrosine-protein kinase Fyn (Homo sapiens) (UniProt P06241)", "assay": "Inhibition of FYN at 10 uM by HotSpot assay"}, "[24]": {"biological_target": "Fibroblast growth factor receptor 1 (Homo sapiens) (UniProt P11362)", "assay": "Inhibition of FGFR1 at 10 uM by HotSpot assay"}, "[25]": {"biological_target": "Dual specificity mitogen-activated protein kinase kinase 1 (Homo sapiens) (UniProt Q02750)", "assay": "Inhibition of MEK1 at 10 uM by HotSpot assay"}, "[26]": {"biological_target": "Serine/threonine-protein kinase pim-1 (Homo sapiens) (UniProt P11309)", "assay": "Inhibition of PIM1 at 10 uM by HotSpot assay"}, "[27]": {"biological_target": "Inhibitor of nuclear factor kappa-B kinase subunit epsilon (Homo sapiens) (UniProt Q14164)", "sequence (Q14164 whole entry)": "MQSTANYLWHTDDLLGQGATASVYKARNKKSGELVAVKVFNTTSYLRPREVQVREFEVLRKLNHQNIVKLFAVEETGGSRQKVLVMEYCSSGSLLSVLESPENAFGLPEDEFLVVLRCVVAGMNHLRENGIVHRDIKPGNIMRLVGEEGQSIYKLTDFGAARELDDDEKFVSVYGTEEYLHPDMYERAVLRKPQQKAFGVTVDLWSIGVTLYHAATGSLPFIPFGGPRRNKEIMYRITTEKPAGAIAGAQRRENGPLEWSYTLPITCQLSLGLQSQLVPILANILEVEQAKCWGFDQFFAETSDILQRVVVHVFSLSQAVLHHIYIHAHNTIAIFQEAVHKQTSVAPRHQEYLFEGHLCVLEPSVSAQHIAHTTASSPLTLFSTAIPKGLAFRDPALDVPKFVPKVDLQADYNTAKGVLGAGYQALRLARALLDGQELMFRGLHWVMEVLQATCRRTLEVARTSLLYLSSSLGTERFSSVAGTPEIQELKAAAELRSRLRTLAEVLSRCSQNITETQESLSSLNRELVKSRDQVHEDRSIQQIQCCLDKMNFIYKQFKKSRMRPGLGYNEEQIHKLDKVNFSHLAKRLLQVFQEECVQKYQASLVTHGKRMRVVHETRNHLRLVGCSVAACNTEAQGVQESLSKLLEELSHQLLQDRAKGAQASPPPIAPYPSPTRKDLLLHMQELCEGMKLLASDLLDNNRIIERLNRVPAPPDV", "assay": "Inhibition of IKKepsilon at 10 uM by HotSpot assay"}, "[28]": {"biological_target": "Ribosomal protein S6 kinase beta-1 (Homo sapiens) (UniProt P23443)", "sequence (P23443 whole entry, looked up)": "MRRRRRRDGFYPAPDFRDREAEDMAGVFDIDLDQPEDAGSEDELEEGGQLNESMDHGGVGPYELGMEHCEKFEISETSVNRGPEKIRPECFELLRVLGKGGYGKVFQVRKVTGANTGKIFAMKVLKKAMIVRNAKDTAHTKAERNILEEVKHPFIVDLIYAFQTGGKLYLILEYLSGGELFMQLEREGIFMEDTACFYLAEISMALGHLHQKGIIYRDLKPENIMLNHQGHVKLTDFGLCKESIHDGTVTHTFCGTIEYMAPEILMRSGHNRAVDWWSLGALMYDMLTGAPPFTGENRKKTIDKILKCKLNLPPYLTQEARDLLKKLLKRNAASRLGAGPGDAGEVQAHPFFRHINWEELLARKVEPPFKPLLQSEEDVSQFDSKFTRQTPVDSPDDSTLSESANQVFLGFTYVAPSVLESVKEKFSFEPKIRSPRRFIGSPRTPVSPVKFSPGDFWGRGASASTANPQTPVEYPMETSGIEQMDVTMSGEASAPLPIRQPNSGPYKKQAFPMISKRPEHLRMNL", "assay": "Inhibition of p70S6K1 at 10 uM by HotSpot assay"}, "[29]": {"biological_target": "Tyrosine-protein kinase Lyn (Homo sapiens) (UniProt P07948)", "assay": "Inhibition of LYN at 10 uM by HotSpot assay"}, "[30]": {"biological_target": "Mitogen-activated protein kinase 1 (Homo sapiens) (UniProt P28482)", "assay": "Inhibition of MAPK1 at 10 uM by HotSpot assay"}, "[31]": {"conditions": "read-out: LC50 (the source's name)"}},
  "data": [
    {"smiles": "CC(=O)c1ccccc1-c1ccc(-c2ccnc(NC(=O)Nc3cc(N4CCOCC4)cc(C(F)(F)F)c3)n2)cn1", "values": [
      {"measurement": "growth at 10 µM", "setting": "SK-MEL-28 [1]", "value": 93, "unit": "%"},
      {"measurement": "growth at 0.1 µM", "setting": "NCI-H226 [2]", "value": 96, "unit": "%"},
      {"measurement": "TGI", "setting": "SK-MEL-28 [3]", "value": "> 100", "unit": "µM"},
      {"measurement": "CC50", "setting": "SK-MEL-28 [3]; [31]", "value": "> 100", "unit": "µM"},
      {"measurement": "growth at 1 µM", "setting": "HCC 2998 [4]", "value": 114, "unit": "%"},
      {"measurement": "growth at 1 µM", "setting": "NCI-H226 [5]", "value": 53, "unit": "%"},
      {"measurement": "growth at 1 µM", "setting": "SK-MEL-28 [6]", "value": 4, "unit": "%"},
      {"measurement": "growth at 0.1 µM", "setting": "MCF7 [7]", "value": 100, "unit": "%"},
      {"measurement": "GI50", "setting": "CCRF-CEM", "value": "> 100", "unit": "µM"},
      {"measurement": "TGI", "setting": "CCRF-CEM", "value": "> 100", "unit": "µM"},
      {"measurement": "CC50", "setting": "CCRF-CEM; [31]", "value": "> 100", "unit": "µM"},
      {"measurement": "growth at 0.1 µM", "setting": "PC-3", "value": 92, "unit": "%"},
      {"measurement": "growth at 0.001 µM", "setting": "RXF 393", "value": 101, "unit": "%"},
      {"measurement": "growth at 10 µM", "setting": "SN12C", "value": 79, "unit": "%"},
      {"measurement": "growth at 0.01 µM", "setting": "SR [8]", "value": 89, "unit": "%"},
      {"measurement": "GI50", "setting": "NCI-H226 [9]", "value": "> 100", "unit": "µM"},
      {"measurement": "TGI", "setting": "NCI-H226 [9]", "value": "> 100", "unit": "µM"},
      {"measurement": "CC50", "setting": "NCI-H226 [9]; [31]", "value": "> 100", "unit": "µM"},
      {"measurement": "growth at 0.1 µM", "setting": "SK-MEL-28 [10]", "value": 92, "unit": "%"},
      {"measurement": "growth at 0.001 µM", "setting": "SR [11]", "value": 94, "unit": "%"},
      {"measurement": "growth at 0.001 µM", "setting": "MCF7 [12]", "value": 94, "unit": "%"},
      {"measurement": "growth at 10 µM", "setting": "SR [13]", "value": 107, "unit": "%"},
      {"measurement": "growth at 0.001 µM", "setting": "HCC 2998 [14]", "value": 110, "unit": "%"},
      {"measurement": "growth at 0.1 µM", "setting": "SR [15]", "value": 74, "unit": "%"},
      {"measurement": "growth at 0.01 µM", "setting": "SK-MEL-28 [16]", "value": 107, "unit": "%"}
    ]},
    {"smiles": "CC(=O)Nc1cccc(-c2ccc(-c3ccnc(NC(=O)Nc4cc(C(F)(F)F)cc(C(F)(F)F)c4)n3)cn2)c1.Cl", "values": [
      {"measurement": "inhibition", "setting": "[17]", "value": 70, "unit": "%"},
      {"measurement": "inhibition", "setting": "[18]", "value": "< 50", "unit": "%"},
      {"measurement": "inhibition", "setting": "[19]", "value": "< 50", "unit": "%"},
      {"measurement": "inhibition", "setting": "[20]", "value": "< 50", "unit": "%"},
      {"measurement": "inhibition", "setting": "[21]", "value": "< 50", "unit": "%"},
      {"measurement": "inhibition", "setting": "[22]", "value": "< 50", "unit": "%"},
      {"measurement": "inhibition", "setting": "[23]", "value": 50, "unit": "%"},
      {"measurement": "inhibition", "setting": "[24]", "value": "< 50", "unit": "%"},
      {"measurement": "inhibition", "setting": "[25]", "value": "< 50", "unit": "%"},
      {"measurement": "inhibition", "setting": "[26]", "value": 60, "unit": "%"},
      {"measurement": "inhibition", "setting": "[27]", "value": "< 50", "unit": "%"},
      {"measurement": "inhibition", "setting": "[28]", "value": "< 50", "unit": "%"},
      {"measurement": "inhibition", "setting": "[29]", "value": "< 50", "unit": "%"},
      {"measurement": "inhibition", "setting": "[30]", "value": "< 50", "unit": "%"}
    ]}
  ]
}
